In ChEMBL document CHEMBL1165943, “Design and synthesis of new anticancer pyrimidines with multiple-kinase inhibitory effect” (Bioorg Med Chem, 2010):

Legend:
Type in all cases: functional
HL-60(TB) = experiment: Cytotoxicity against human HL-60(TB) cells assessed as cell growth at 10 uM; conditions: Homo sapiens, HL-60; read-out: Activity
Summary of the method: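 Single-concentration 10 µM screen of HL-60(TB) within the 60-line panel, grown in RPMI 1640 with 5% FBS. The drug from DMSO stock is incubated 48 h at 37 °C, settled cells are TCA-fixed and SRB-stained, and absorbance is read at 515 nm. Percent growth is reported, and inhibition % is taken as 100 minus growth %.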

K562 = experiment: Cytotoxicity against human K562 cells assessed as cell growth at 10 uM; conditions: Homo sapiens, K562; read-out: Activity
Summary of the method: (§1)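 Single-dose screen at 10 μM across the 60-cell-line panel. Cells grown in RPMI 1640 with 5% FBS and 2 mM L-glutamine, seeded at 5,000–40,000 cells/well according to doubling time, and treated 24 h later. Exposure lasted 48 h at 37 °C, 5% CO₂. Adherent cells were fixed with cold TCA, suspension cells were fixed settled, and both were stained with SRB and read at 515 nm. Growth % was recorded, with inhibition % = 100 − growth %.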

SR = experiment: Cytotoxicity against human SR cells assessed as cell growth at 10 uM; summary of the method: as §1
EKVX = experiment: Cytotoxicity against human EKVX cells assessed as cell growth at 10 uM; conditions: Homo sapiens, EKVX; read-out: Activity
Summary of the method: (§2)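 Single-concentration screen at 10 μM across the 60-cell-line panel (nine tissue types); growth percentage recorded per cell line, with inhibition taken as 100 minus growth percentage.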

HOP-62 = experiment: Cytotoxicity against human HOP62 cells assessed as cell growth at 10 uM; conditions: Homo sapiens, HOP-62; read-out: Activity; summary of the method: as §2
NCI-H226 = experiment: Cytotoxicity against human NCI-H226 cells assessed as cell growth at 10 uM; conditions: Homo sapiens, NCI-H226; read-out: Activity; summary of the method: as §1
NCI-H23 = experiment: Cytotoxicity against human NCI-H23 cells assessed as cell growth at 10 uM; conditions: Homo sapiens, NCI-H23; read-out: Activity; summary of the method: as §1
NCI-H460 = experiment: Cytotoxicity against human NCI-H460 cells assessed as cell growth at 10 uM; conditions: Homo sapiens, NCI-H460; read-out: Activity; summary of the method: as §1
NCI-H522 = experiment: Cytotoxicity against human NCI-H522 cells assessed as cell growth at 10 uM; conditions: Homo sapiens, NCI-H522; read-out: Activity; summary of the method: as §1
COLO 205 = experiment: Cytotoxicity against human COLO205 cells assessed as cell growth at 10 uM; conditions: Homo sapiens, COLO 205; read-out: Activity; summary of the method: as §2
HCT-116 = experiment: Cytotoxicity against human HCT116 cells assessed as cell growth at 10 uM; conditions: Homo sapiens, HCT-116; read-out: Activity; summary of the method: as §2
HT-29 = experiment: Cytotoxicity against human HT-29 cells assessed as cell growth at 10 uM; conditions: Homo sapiens, HT-29; read-out: Activity; summary of the method: as §2
SW-620 = experiment: Cytotoxicity against human SW620 cells assessed as cell growth at 10 uM; conditions: Homo sapiens, SW-620; read-out: Activity; summary of the method: as §1
SF-295 = experiment: Cytotoxicity against human SF295 cells assessed as cell growth at 10 uM; summary of the method: as §1
SF-539 = experiment: Cytotoxicity against human SF539 cells assessed as cell growth at 10 uM; conditions: Homo sapiens, SF-539; read-out: Activity; summary of the method: as §1
SNB-75 = experiment: Cytotoxicity against human SNB75 cells assessed as cell growth at 10 uM; conditions: Homo sapiens, SNB-75; read-out: Activity; summary of the method: as §1
U-251 = experiment: Cytotoxicity against human U251 cells assessed as cell growth at 10 uM; conditions: Homo sapiens, U-251; read-out: Activity; summary of the method: as §1
M14 = experiment: Cytotoxicity against human M14 cells assessed as cell growth at 10 uM; summary of the method: as §1
SK-MEL-2 = experiment: Cytotoxicity against human SK-MEL-2 cells assessed as cell growth at 10 uM; summary of the method: as §1
SK-MEL-5 = experiment: Cytotoxicity against human SK-MEL-5 cells assessed as cell growth at 10 uM; summary of the method: as §1
UACC-257 = experiment: Cytotoxicity against human UACC257 cells assessed as cell growth at 10 uM; summary of the method: as §1
IGROV-1 = experiment: Cytotoxicity against human IGROV1 cells assessed as cell growth at 10 uM; summary of the method: as §1
OVCAR-3 = experiment: Cytotoxicity against human OVCAR-3 cells assessed as cell growth at 10 uM; summary of the method: as §1
OVCAR-5 = experiment: Cytotoxicity against human OVCAR5 cells assessed as cell growth at 10 uM; summary of the method: as §1
NCI/ADR-RES = experiment: Cytotoxicity against human NCI/ADR-RES cells assessed as cell growth at 10 uM; summary of the method: as §1
SK-OV-3 = experiment: Cytotoxicity against human SKOV3 cells assessed as cell growth at 10 uM; summary of the method: as §1
786-0 = experiment: Cytotoxicity against human 786-0 cells assessed as cell growth at 10 uM; summary of the method: as §2
A498 = experiment: Cytotoxicity against human A498 cells assessed as cell growth at 10 uM; summary of the method: as §2
ACHN = experiment: Cytotoxicity against human ACHN cells assessed as cell growth at 10 uM; summary of the method: as §2
CAKI-1 = experiment: Cytotoxicity against human Caki1 cells assessed as cell growth at 10 uM; summary of the method: as §2
TK-10 = experiment: Cytotoxicity against human TK10 cells assessed as cell growth at 10 uM; summary of the method: as §1
UO-31 = experiment: Cytotoxicity against human UO31 cells assessed as cell growth at 10 uM; summary of the method: as §1
PC-3 = experiment: Cytotoxicity against human PC3 cells assessed as cell growth at 10 uM; summary of the method: as §1
DU-145 = experiment: Cytotoxicity against human DU145 cells assessed as cell growth at 10 uM; summary of the method: as §2
T47D = experiment: Cytotoxicity against human T47D cells assessed as cell growth at 10 uM; summary of the method: as §1
MDA-MB-468 = experiment: Cytotoxicity against human MDA-MB-468 cells assessed as cell growth at 10 uM; summary of the method: as §1
[1] = Growth inhibition of human NCI60 cells at 10 uM after 48 hrs by sulforhodamine B assay relative to control; conditions: Homo sapiens, NCI60, 48 h; read-out: GI
Summary of the method: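 Single 10 µM dose across the 60-line panel for 48 h, with the same culture, TCA fixation and SRB 515 nm read-out. Inhibition % = 100 − growth %, given as the mean over the 60 cell lines.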

FC(F)(F)c1cc(Nc2nccc(-c3ccc(-c4ccccc4)nc3)n2)cc(C(F)(F)F)c1
growth at 10 µM (HL-60(TB)): 113%
growth at 10 µM (K562): 91.5%
growth at 10 µM (SR; Homo sapiens, SR, read-out: Activity): 97.8%
growth at 10 µM (EKVX): 101%
growth at 10 µM (HOP-62): 110%
growth at 10 µM (NCI-H226): 115%
growth at 10 µM (NCI-H23): 98.5%
growth at 10 µM (NCI-H460): 107%
growth at 10 µM (NCI-H522): 83.3%
growth at 10 µM (COLO 205): 95.6%
growth at 10 µM (HCT-116): 81.6%
growth at 10 µM (HT-29): 86%
growth at 10 µM (SW-620): 110%
growth at 10 µM (SF-295; Homo sapiens, SF-295, read-out: Activity): 114%
growth at 10 µM (SF-539): 95.8%
growth at 10 µM (SNB-75): 86.8%
growth at 10 µM (U-251): 99.1%
growth at 10 µM (M14; Homo sapiens, M14, read-out: Activity): 81.4%
growth at 10 µM (SK-MEL-2; Homo sapiens, SK-MEL-2, read-out: Activity): 91.6%
growth at 10 µM (SK-MEL-5; Homo sapiens, SK-MEL-5, read-out: Activity): 102%
growth at 10 µM (UACC-257; Homo sapiens, UACC-257, read-out: Activity): 113%
growth at 10 µM (IGROV-1; Homo sapiens, IGROV-1, read-out: Activity): 77.8%
growth at 10 µM (OVCAR-3; Homo sapiens, OVCAR-3, read-out: Activity): 114%
growth at 10 µM (OVCAR-5; Homo sapiens, OVCAR-5, read-out: Activity): 111%
growth at 10 µM (NCI/ADR-RES; Homo sapiens, NCI/ADR-RES, read-out: Activity): 101%
growth at 10 µM (SK-OV-3; Homo sapiens, SK-OV-3, read-out: Activity): 94.6%
growth at 10 µM (786-0; Homo sapiens, 786-0, read-out: Activity): 101%
growth at 10 µM (A498; Homo sapiens, A498, read-out: Activity): 110%
growth at 10 µM (ACHN; Homo sapiens, ACHN, read-out: Activity): 96%
growth at 10 µM (CAKI-1; Homo sapiens, CAKI-1, read-out: Activity): 91.6%
growth at 10 µM (TK-10; Homo sapiens, TK-10, read-out: Activity): 99.5%
growth at 10 µM (UO-31; Homo sapiens, UO-31, read-out: Activity): 87.2%
growth at 10 µM (PC-3; Homo sapiens, PC-3, read-out: Activity): 90.3%
growth at 10 µM (DU-145; Homo sapiens, DU-145, read-out: Activity): 109%
growth at 10 µM (T47D; Homo sapiens, T47D, read-out: Activity): 80.1%
growth at 10 µM (MDA-MB-468; Homo sapiens, MDA-MB-468, read-out: Activity): 110%
inhibition of growth at 10 µM [1]: 0.49%

CC(=O)c1ccccc1-c1ccc(-c2ccnc(NC(=O)Nc3cc(C(F)(F)F)cc(C(F)(F)F)c3)n2)cn1
growth at 10 µM (HL-60(TB)): 101%
growth at 10 µM (K562): 90.8%
Activity (SR): 19.97%
growth at 10 µM (EKVX): 91%
growth at 10 µM (HOP-62): 95.6%
growth at 10 µM (NCI-H226): 98.6%
growth at 10 µM (NCI-H23): 99.8%
growth at 10 µM (NCI-H460): 95.9%
growth at 10 µM (NCI-H522): 90.1%
growth at 10 µM (COLO 205): 90.9%
growth at 10 µM (HCT-116): 69.9%
growth at 10 µM (HT-29): 96.3%
growth at 10 µM (SW-620): 81.8%
Activity (SF-295): 110.95%
growth at 10 µM (SF-539): 87%
growth at 10 µM (SNB-75): 72%
growth at 10 µM (U-251): 85.1%
Activity (M14): 102.28%
Activity (SK-MEL-2): 95.01%
Activity (SK-MEL-5): 97.2%
Activity (UACC-257): 92.59%
Activity (IGROV-1): 78.4%
Activity (OVCAR-3): 126.52%
Activity (OVCAR-5): 113.85%
Activity (NCI/ADR-RES): 87.74%
Activity (SK-OV-3): 91.88%
Activity (786-0): 93.55%
Activity (A498): 106.93%
Activity (ACHN): 88.77%
Activity (CAKI-1): 81.28%
Activity (TK-10): 102.3%
Activity (UO-31): 76.28%
Activity (PC-3): 74.12%
Activity (DU-145): 91.19%
Activity (T47D): 82.59%
Activity (MDA-MB-468): 81.95%
inhibition of growth at 10 µM [1]: 11.3%
